In series [1] the test system is Hepatitis C virus. Put plainly: Antiviral activity against Hepatitis C virus infected human Huh-5-2 cells assessed as inhibition of luciferase activity after 4 days by RNA replicon assay. The series is classed as functional, organism-based, Hepacivirus hominis. Conditions: Huh-5-2, 96 h. The essentials: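 Huh-5-2 subgenomic HCV replicon cells seeded 5000/well in complete DMEM with 250 µg/mL G418, 24 h at 37 °C (5% CO2). Threefold serial compound dilutions then added in DMEM without G418, 4 days at 37 °C. Replication read as luciferase activity (Steady-Glo). EC50 = concentration giving 50% inhibition of luciferase signal.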
For orientation: Replicon systems follow genome replication, usually without infectious particles.

Series [2] in a line: Cytotoxicity against human Huh-5-2 cells. Format: cell-based. The essentials: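 Exponentially growing Huh-5-2 cells treated with compound. CC50 taken as the concentration that inhibits cell proliferation by 50%.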
The test system of the next series is Huh-5-2. Put plainly: Cytotoxicity against human Huh-5-2 cells at 50 ug/ml. The series is classed as cell-based.
Series [3] deals with Hepatitis C virus. Description: Antiviral activity against Hepatitis C virus infected human Huh-9-13 cells assessed as reduction of HCV RNA level after 4 days by RT-PCR. The series is classed as functional, organism-based, Hepacivirus hominis. Conditions: 96 h. The procedure, abridged: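 Huh-9-13 replicon cells seeded 5000/well in complete DMEM with 1,000 µg/mL G418, 24 h at 37 °C. Threefold serial compound dilutions added in DMEM without G418, 4 days at 37 °C. Monolayers PBS-washed, lysed in RLT buffer, replicon RNA measured by quantitative real-time PCR. EC50 = 50% reduction in HCV RNA versus untreated control.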

The next series has as its system PaCa. Put plainly: Cytotoxicity against human MIA PaCa cells upto 200 uM by MTT assay. The series is classed as functional, cell-based. The procedure, abridged:
(§1)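 MiaPaCa, Capan-2 and PC-3 cells tested by MTT assay at concentrations up to 200 µM.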

The test system of a further series is Capan-2. Description: Cytotoxicity against human Capan2 cells upto 200 uM by MTT assay. Format: functional, cell-based. The essentials:
as §1

The next series deals with PC-3. Description: Cytotoxicity against human PC3 cells upto 200 uM by MTT assay. The series is classed as functional, cell-based. The essentials: as §1
(Formazan colour is commonly taken as a measure of viable cells.)

The values below come from ChEMBL document CHEMBL1150316, “Arylethynyltriazole acyclonucleosides inhibit hepatitis C virus replication” (Bioorg Med Chem Lett, 2008).

As a reminder, the EC50 is the midpoint of the concentration-response curve. The CC50 is the concentration giving 50% cytotoxicity. A high value points to lower toxicity to the cells.

Structures are written as SMILES. Converted amounts (≈) assume the structure as drawn.

For `NC(=O)c1nc(C#Cc2cccc(F)c2)n(COCCO)n1`, the EC50 with Hepatitis C virus [1] turned out to be 10 µg/mL (≈ 32.9 µM). The same compound showed a 50% cytotoxic concentration (CC50) in series [2] of 29 µg/mL (≈ 95.3 µM).
Consider `Cc1ccc(C#Cc2nc(C(N)=O)nn2COCCO)cc1`, for which the Activity in the series on Huh-5-2 is below 80%. Also, the EC50 with Hepatitis C virus [1] was 16 µg/mL (≈ 53.3 µM). Also, in series [2], the 50% cytotoxic concentration (CC50) is above 50 µg/mL.
`NC(=O)c1nc(C#CC2(O)CCCCC2)n(COCCO)n1`: in the series with Hepatitis C virus [1], the EC50 is above 50 µg/mL. The compound further registered a CC50 in series [2] above 50 µg/mL.
For `COc1ccc(C#Cc2nc(C(N)=O)nn2COCCO)cc1`, the EC50 in the series with Hepatitis C virus [1] was above 50 µg/mL. Besides, the CC50 in series [2] was above 50 µg/mL.
As for `CCCCCc1ccc(C#Cc2nc(C(N)=O)nn2COCCO)cc1`, the concentration giving a half-maximal response (EC50) in the series with Hepatitis C virus [1] worked out at 22 µg/mL (≈ 61.7 µM). The CC50 in series [2] turned out to be 25 µg/mL (≈ 70.1 µM).
For `NC(=O)c1ncn([C@@H]2O[C@H](CO)[C@@H](O)[C@H]2O)n1` [RIBAVIRIN] the same measures were 7 µg/mL (≈ 28.7 µM) and 21 µg/mL (≈ 86 µM).
For `NC(=O)c1nc(C#CC2(O)CCCC2)n(COCCO)n1` the same measures were above 50 µg/mL and above 50 µg/mL.
For `NC(=O)c1nc(C#CCCCCl)n(COCCO)n1` the same measures were above 50 µg/mL and above 50 µg/mL.
Regarding `NC(=O)c1nc(C#Cc2ccc(C(F)(F)F)cc2)n(COCCO)n1`, the 50% effective concentration (EC50) in the series on Hepatitis C virus [1] stood at 5 µg/mL (≈ 14.1 µM). In addition, in series [2], the CC50 amounted to 20 µg/mL (≈ 56.5 µM).
Turning to `NC(=O)c1nc(C#Cc2ccccc2)n(COCCO)n1`, the results for the EC50 in the series with Hepatitis C virus [3] and in the series with Hepatitis C virus [1] were above 50 µg/mL and 18 µg/mL (≈ 62.9 µM), respectively. Further, the Activity result with PaCa, with Capan-2 and in the series on PC-3 was “Not toxic” in each case. For the same compound, the CC50 in series [2] was above 50 µg/mL.
Regarding `NC(=O)c1nc(C#Cc2ccccc2F)n(COCCO)n1`, the Activity in the series on Huh-5-2 was below 80%. In the series with Hepatitis C virus [1], the concentration giving a half-maximal response (EC50) was 20 µg/mL (≈ 65.7 µM). This compound came in with a half-maximal cytotoxic concentration (CC50) in series [2] above 50 µg/mL.
Turning to `NC(=O)c1nc(C#CC2=CCCCC2)n(COCCO)n1`, the EC50 in the series on Hepatitis C virus [1] was above 50 µg/mL. The CC50 in series [2] was above 50 µg/mL.
In the case of `NC(=O)c1nc(C#Cc2ccc(F)cc2)n(COCCO)n1`, the Activity entry with PaCa, with Capan-2 and in the series with PC-3 was “Not toxic” throughout. The EC50 in the series on Hepatitis C virus [1] was 22 µg/mL (≈ 72.3 µM). In series [2], this compound returned a CC50 above 50 µg/mL.
